Experimental findings from ChEMBL document CHEMBL1137684, “Examination of growth inhibitory properties of synthetic chalcones for which antibacterial activity was predicted” (2009) are described below.

≈ marks a conversion by molar mass, not a printed value. Calls of active or inactive are those of the source. No rule for the calls is given here.

Test [1] relates to Staphylococcus aureus. Description: Antibacterial activity against Staphylococcus aureus Rosenbach 209 after 24 hrs by serial dilution method. The note with it: Rosenbach 209, 24 h. In kind it is functional. The procedure, abridged:
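Serial dilution of each chalcone in meat-peptone broth in tubes. Each tube was inoculated with bacterial suspension at 10⁵ cells/ml and incubated at 37 °C for 24 h. MIC was the lowest dilution with no visible growth compared with inoculated drug-free broth.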

The next test has as its system Escherichia coli. Description: Antibacterial activity against Escherichia coli WF+. The test is classed as functional, organism-based.
The test system of test [2] is Staphylococcus aureus. As to the kind of experiment: Antibacterial activity against Staphylococcus aureus Rosenbach 209 after 48 hrs by agar well diffusion method. The test is classed as functional. The procedure, abridged:
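Agar-well diffusion on meat-peptone agar. Read-out was the diameter of the inhibition zone, with ≥15 mm taken as active. Pure solvent served as the control.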
(In general: Agar diffusion results depend on both activity and mobility in agar.)

Consider `O=C(/C=C/c1cccc(O)c1)c1ccc(Cl)cc1`, for which inhibition of growth with Staphylococcus aureus [1] (MIC) required 125 µg/mL (≈ 483 µM). In addition, in the test on Escherichia coli, the outcome was inactive. For the same compound, the “diameter of the inhibition zone (DIZ)” value with Staphylococcus aureus [2] is 25 mm.
